From ChEMBL document CHEMBL4706750, “Design and Catalyzed Activation of Mycophenolic Acid Prodrugs” (ACS Med Chem Lett, 2021)
The source made the active and inactive calls. The rule behind the calls is not given here.

Tests used:
[1] = molecular target: Inosine-5'-monophosphate dehydrogenase 2 (Homo sapiens) (UniProt P12268); assay: Inhibition of IMPDH2 (unknown origin) assessed by conversion of NAD+ to NADH preincubated for 30 mins followed by addition of inosine-5'- monophosphate substrate and NAD at 10 uM measured by plate reader method
Summary of the method: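 IMPDH2 enzyme exposed to test compounds, then stimulated with inosine-5′-monophosphate and NAD+. NADH formation followed by absorbance at 340 nm. Single test concentration of 10 μM.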

[2] = Toxicity in mouse MIN6 cells assessed by dehydrogenase activity measured after 48 hrs by CCK-8 assay; format: cell-based
Summary of the method: (§1)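 Cells cultured with compound for 48 h, then dehydrogenase activity read by colorimetric CCK-8 assay. EC50 derived from the concentration series. Cells were primary human hepatocytes or the MIN6 pancreatic β-cell line, as the line states.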

[3] = Toxicity in human hepatocytes assessed by dehydrogenase activity measured after 48 hrs by CCK-8 assay; format: cell-based, Hepatocyte; summary of the method: as §1
[4] = Stability of compound in PBS at pH 7.4 and 37 degree C measured by HPLC method; format: physicochemical; details: buffer
Summary of the method: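 Compound incubated at 37 °C in PBS (pH 7.4, 5% DMSO) with no catalyst. Remaining compound followed over time.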

[5] = Prodrug conversion in PBS buffer assessed as mycophenolic acid formation in presence of nitroreductase and NADH.; format: ADME
Summary of the method: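 Prodrug incubated at 37 °C in PBS (pH 7.4, 5% DMSO) with nitroreductase conjugated to 30 μm amino-terminated polystyrene beads by reductive amination, plus NADH. Release of mycophenolic acid followed over time.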

Inosine-5'-monophosphate dehydrogenase 2 (Homo sapiens), sequence (P12268 2-514 limits assumed): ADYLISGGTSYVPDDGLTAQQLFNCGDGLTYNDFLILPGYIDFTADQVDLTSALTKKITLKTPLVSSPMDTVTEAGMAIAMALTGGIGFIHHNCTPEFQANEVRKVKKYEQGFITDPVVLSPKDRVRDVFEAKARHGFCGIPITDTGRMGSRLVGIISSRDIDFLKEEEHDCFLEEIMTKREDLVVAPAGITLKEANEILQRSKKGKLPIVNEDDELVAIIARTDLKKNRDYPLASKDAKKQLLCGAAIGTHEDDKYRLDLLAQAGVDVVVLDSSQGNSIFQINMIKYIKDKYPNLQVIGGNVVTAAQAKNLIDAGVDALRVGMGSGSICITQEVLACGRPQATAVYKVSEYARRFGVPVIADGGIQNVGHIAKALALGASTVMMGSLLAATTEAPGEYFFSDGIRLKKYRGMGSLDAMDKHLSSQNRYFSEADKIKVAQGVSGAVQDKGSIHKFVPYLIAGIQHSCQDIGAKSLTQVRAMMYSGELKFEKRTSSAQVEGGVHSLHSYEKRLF

SMILES	inhibition [1]	EC50 at 48 h [2] [µM]	EC50 at 48 h [3] [µM]	Stabilty [4]	Drug metabolism [5]
COc1c(C)c2c(c(OCc3ccc([N+](=O)[O-])cc3)c1C/C=C(\C)CCC(=O)O)C(=O)OC2	inactive	24	14.4	Stable	Metabolite_Detected
COc1c(C)c2c(c(O)c1C/C=C(\C)CCC(=O)O)C(=O)OC2 [MYCOPHENOLIC ACID]	Active	0.6	5.9		
C#CCOC(=O)CC/C(C)=C/Cc1c(OC)c(C)c2c(c1OCC#C)C(=O)OC2	inactive		6.7		
C#CCOc1c(C/C=C(\C)CCC(=O)O)c(OC)c(C)c2c1C(=O)OC2	inactive		20.1	Stable	
COc1c(C)c2c(c(OCc3ccc([N+](=O)[O-])cc3)c1C/C=C(\C)CCC(=O)OCc1ccc([N+](=O)[O-])cc1)C(=O)OC2	inactive		8.3		
